Source: ChEMBL document CHEMBL1135666, “Adenosine 5'-O-(1-boranotriphosphate) derivatives as novel P2Y(1) receptor agonists” (J Med Chem, 2002)

Legend:
Bos taurus = species: Bos taurus; assay: Kinetic parameter Vmax value for Bovine spleen NTPDase1 hydrolysis.; format: ADME; conditions: cattle
Procedure, shortened: (§1)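 Semipurified bovine spleen particulate NTPDase1 (about 1 μg protein), preincubated 3 min at 37 °C in 8 mM CaCl2, 5 mM tetramisole, 50 mM imidazole, 50 mM Tris pH 7.5. The reaction was started with substrate at 10–100 μM and stopped after 7 min with malachite green to read Pi release. Apparent Km and Vmax came from a Woolf–Augustinson–Hofstee plot; assays were run in triplicate.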

NTPDase1 = assay: Kinetic parameter Km value for Bovine spleen NTPDase1 hydrolysis.; format: ADME, Bos taurus; conditions: cattle; procedure, shortened: as §1
[1] = Half life was determined; format: ADME
Procedure, shortened: (§2)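 ³¹P NMR follow-up of hydrolysis at 37 °C. At pH 7.4 the diastereoisomeric mixture (tetrasodium salt) was held in Tris-HCl buffer and recorded for 3 weeks at 1–3 day intervals; hydrolysis came from Pγ (−7.5 ppm) versus inorganic phosphate (1.7 ppm) integrals. At pH 1.4 the sample was in KCl/HCl buffer with D2O, recorded for 17 h every 0.5 h; Pβ intensity versus time was fit to pseudo-first-order kinetics.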

[2] = Hydrolysis rate constant was determined; format: ADME; procedure, shortened: as §2
P2Y purinoceptor 1 = P2Y purinoceptor 1 (Rattus norvegicus, UniProt P49651); assay: Agonists activity was evaluated by release of [Ca2+] release of HEK 293 cells stably transfected with rat-brain P2Y purinoceptor 1 (P2Y1-R); format: functional, cell-based, HEK293
Procedure, shortened: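 HEK293 cells stably expressing rat brain P2Y1 receptor, grown on coverslips, loaded 30 min with 2 μM Fura 2-AM in HEPES-buffered saline pH 7.4. Continuous superfusion with 35 °C HBS containing varying nucleotide concentrations. Single-cell fluorescence at 340/380 nm excitation, 500 nm emission. EC50 from concentration–response of ΔF340/F380, averaged over 60–100 cells; at least three separate experiments; ATP as reference.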

Half life was determined = conditions: pH 1.4, 37 °C

Sequence of P2Y purinoceptor 1 (P49651 whole entry, the tested form may be a part): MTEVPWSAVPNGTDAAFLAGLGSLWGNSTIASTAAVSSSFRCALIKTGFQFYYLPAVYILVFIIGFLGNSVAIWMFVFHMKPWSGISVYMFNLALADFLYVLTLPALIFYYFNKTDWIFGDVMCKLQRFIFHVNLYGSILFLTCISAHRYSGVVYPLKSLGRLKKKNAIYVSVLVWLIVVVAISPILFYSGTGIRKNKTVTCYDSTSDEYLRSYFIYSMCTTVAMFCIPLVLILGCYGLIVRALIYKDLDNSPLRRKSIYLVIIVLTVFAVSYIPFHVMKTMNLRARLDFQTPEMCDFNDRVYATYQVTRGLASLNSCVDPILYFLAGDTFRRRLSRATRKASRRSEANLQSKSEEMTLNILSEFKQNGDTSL

| SMILES | Vmax (Bos taurus) | Km (NTPDase1) | half-life [1] | Hydrolysis rate constant [2] | EC50 (P2Y purinoceptor 1) | half-life (Half life was determined) |
| --- | --- | --- | --- | --- | --- | --- |
| Nc1nc(Cl)nc2c1ncn2[C@@H]1O[C@H](COP(=O)([O-])OP(=O)([O-])OP(=O)([O-])[O-])[C@@H](O)[C@H]1O.[Na+].[Na+].[Na+].[Na+] | 1.9 µmol/min/mg | 12.9 µM | – | – | – | – |
| [BH3-]P(=O)(OC[C@H]1O[C@@H](n2cnc3c(N)nc(Cl)nc32)[C@H](O)[C@@H]1O)OP(=O)([O-])OP(=O)([O-])[O-].[Na+].[Na+].[Na+].[Na+] (stereo partly drawn) | 0.88 µmol/min/mg | 7.2 µM | 2.7 h | 7.2e-05 s⁻¹ | – | – |
| Nc1ncnc2c1ncn2[C@@H]1O[C@H](COP(=O)([O-])OP(=O)([O-])OP(=O)([O-])[O-])[C@@H](O)[C@H]1O.[Na+].[Na+].[Na+].[Na+] | 2.4 µmol/min/mg | 15.9 µM | – | – | – | – |
| CSc1nc(N)c2ncn([C@@H]3O[C@H](COP(=O)([O-])OP(=O)([O-])OP(=O)([O-])[O-])[C@@H](O)[C@H]3O)c2n1.[Na+].[Na+].[Na+].[Na+] | 1.9 µmol/min/mg | 62 µM | – | – | 1 nM | – |
| [BH3-]P(=O)(OC[C@H]1O[C@@H](n2cnc3c(N)ncnc32)[C@H](O)[C@@H]1O)OP(=O)([O-])OP(=O)([O-])[O-].[Na+].[Na+].[Na+].[Na+] (stereo partly drawn) | 0.78 µmol/min/mg | 13.8 µM | – | – | 200 nM | – |
| [BH3-]P(=O)(OC[C@H]1O[C@@H](n2cnc3c(N)nc(SC)nc32)[C@H](O)[C@@H]1O)OP(=O)([O-])OP(=O)([O-])[O-].[Na+].[Na+].[Na+].[Na+] (stereo partly drawn) | 0.89 µmol/min/mg | 17.4 µM | – | – | 2.6 nM | 354 min |
